What was measured:
[1] = biological target: D(2) dopamine receptor (Homo sapiens, UniProt P14416); experiment: Binding affinity to human dopamine D2L receptor expressed in HEK293 cells after 1 hr; format: cell-based
[2] = biological target: T1, 5-hydroxytryptamine receptor 1A (Homo sapiens, UniProt P08908); experiment: Displacement of [3H]-8-OH-DPAT from human 5-HT1A receptor expressed in HEK293 cells after 1 hr; format: cell-based
T1 sequence (P08908 whole entry): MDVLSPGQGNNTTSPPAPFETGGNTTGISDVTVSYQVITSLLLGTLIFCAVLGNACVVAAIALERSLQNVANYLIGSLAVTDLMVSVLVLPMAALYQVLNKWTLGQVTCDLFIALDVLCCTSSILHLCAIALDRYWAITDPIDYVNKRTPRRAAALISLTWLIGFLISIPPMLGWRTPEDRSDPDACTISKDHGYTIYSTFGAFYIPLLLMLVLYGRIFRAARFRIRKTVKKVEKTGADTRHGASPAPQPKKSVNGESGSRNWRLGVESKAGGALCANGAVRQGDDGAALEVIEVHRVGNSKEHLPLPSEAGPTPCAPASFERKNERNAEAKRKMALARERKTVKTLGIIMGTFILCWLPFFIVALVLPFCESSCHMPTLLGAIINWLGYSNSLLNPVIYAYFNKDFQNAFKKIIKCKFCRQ
How it was run: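 Membranes from stably transfected HEK293 cells (human 5-HT1A), homogenized in 50 mM Tris–HCl, 0.1 mM EDTA, 4 mM MgCl2, 10 µM pargyline, 0.1% ascorbate; incubated 1 h at room temperature, then rapid filtration and radioactivity counting. Nonspecific binding with 10 µM 5-HT.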

[3] = organism: Homo sapiens; experiment: Selectivity ratio of Ki for human 5-HT1A receptor to Ki for human 5-HT7b receptor
[4] = biological target: 5-hydroxytryptamine receptor 6 (Homo sapiens, UniProt P50406); experiment: Displacement of [3H]-LSD from human 5-HT6 receptor expressed in HEK293 cells after 1 hr; format: cell-based
Sequence of 5-hydroxytryptamine receptor 6 (P50406 whole entry): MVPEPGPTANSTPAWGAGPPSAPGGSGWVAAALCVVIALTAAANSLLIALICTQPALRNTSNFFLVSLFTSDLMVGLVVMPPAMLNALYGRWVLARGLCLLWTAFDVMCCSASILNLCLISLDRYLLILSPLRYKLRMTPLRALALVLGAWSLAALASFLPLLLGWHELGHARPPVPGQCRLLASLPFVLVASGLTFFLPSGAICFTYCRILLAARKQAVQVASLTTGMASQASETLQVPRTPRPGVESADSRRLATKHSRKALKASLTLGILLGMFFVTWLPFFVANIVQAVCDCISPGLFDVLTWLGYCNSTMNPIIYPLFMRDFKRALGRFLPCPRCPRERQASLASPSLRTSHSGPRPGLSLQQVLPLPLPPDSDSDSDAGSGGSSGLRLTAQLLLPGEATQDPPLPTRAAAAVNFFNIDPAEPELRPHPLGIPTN

[5] = biological target: 5-hydroxytryptamine receptor 7 (Homo sapiens, UniProt P34969); experiment: Displacement of [3H]-5-CT from human 5-HT7b receptor expressed in HEK293 cells after 1 hr; format: cell-based
Sequence of 5-hydroxytryptamine receptor 7 (P34969 whole entry): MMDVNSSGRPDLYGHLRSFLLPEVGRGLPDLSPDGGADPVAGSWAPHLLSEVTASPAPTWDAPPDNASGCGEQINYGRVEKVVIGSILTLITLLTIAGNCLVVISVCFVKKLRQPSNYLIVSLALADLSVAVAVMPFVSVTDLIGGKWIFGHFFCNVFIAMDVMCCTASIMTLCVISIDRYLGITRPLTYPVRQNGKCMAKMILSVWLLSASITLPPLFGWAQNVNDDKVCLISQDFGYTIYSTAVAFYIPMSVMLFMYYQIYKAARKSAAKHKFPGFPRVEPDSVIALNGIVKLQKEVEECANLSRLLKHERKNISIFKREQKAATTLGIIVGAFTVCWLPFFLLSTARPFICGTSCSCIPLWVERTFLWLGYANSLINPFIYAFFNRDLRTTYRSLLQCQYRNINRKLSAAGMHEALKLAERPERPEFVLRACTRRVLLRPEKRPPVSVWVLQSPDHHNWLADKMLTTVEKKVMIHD

Sequence of D(2) dopamine receptor (P14416 whole entry): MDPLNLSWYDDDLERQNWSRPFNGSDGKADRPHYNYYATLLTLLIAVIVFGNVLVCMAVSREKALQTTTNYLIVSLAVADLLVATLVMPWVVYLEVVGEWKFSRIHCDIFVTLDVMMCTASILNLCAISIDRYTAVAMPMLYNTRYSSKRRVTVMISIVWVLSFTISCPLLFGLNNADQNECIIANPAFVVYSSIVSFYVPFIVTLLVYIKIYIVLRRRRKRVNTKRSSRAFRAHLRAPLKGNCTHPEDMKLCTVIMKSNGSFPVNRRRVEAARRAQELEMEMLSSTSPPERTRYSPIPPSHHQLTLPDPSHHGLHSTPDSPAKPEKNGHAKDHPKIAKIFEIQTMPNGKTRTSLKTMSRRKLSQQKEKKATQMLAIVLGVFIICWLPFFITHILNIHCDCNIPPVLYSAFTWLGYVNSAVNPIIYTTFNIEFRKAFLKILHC

| Compound | Ki [1] [nM] | Ki [2] [nM] | Ratio Ki [3] | Ki [4] [nM] | Ki [5] [nM] |
| --- | --- | --- | --- | --- | --- |
| O=S(=O)(NCC1CCN(CCOc2ccccc2-c2ccccc2)CC1)c1ccc(Cl)s1 | 32 | 101 | 5 | 410 | 20 |
| O=S(=O)(N[C@H]1CCN(CCOc2ccccc2-c2ccccc2)C1)c1ccc(Cl)s1 | 8 | 147 |  | 551 |  |
| CCOc1ccccc1C(=O)NC1CCN(CCSc2ccccc2-c2ccccc2)CC1 |  |  |  |  | 329 |
| CC(C)c1ccccc1OCCN1CCC(CNS(=O)(=O)c2cccc(Cl)c2)CC1 | 66 | 104 | 2 | 177 | 46 |
| CC(C)(C)c1ccccc1OCCN1CCC(NC(=O)c2cccc(F)c2)CC1 |  |  |  |  | 1670 |
| O=S(=O)(NC1CCN(CCOc2ccccc2)C1)c1ccc(F)cc1 (stereo not given) | 11 | 9 | 1 | 248 | 9 |
| CCOc1ccccc1C(=O)NC1CCN(CCOc2ccccc2-c2ccccc2)C1 (stereo not given) |  |  |  |  | 85 |
| O=S(=O)(NC1CCN(CCOc2ccccc2)C1)c1ccc(Cl)s1 (stereo not given) | 318 | 65 |  | 957 |  |
| O=C(NC1CCN(CCOc2ccccc2-c2ccccc2)CC1)c1cccc(F)c1 |  |  |  |  | 391 |
| O=S(=O)(NC1CCN(CCOc2ccccc2-c2ccccc2)C1)c1cc(F)ccc1F (stereo not given) | 18 | 81 | 9 | 515 | 9 |
| CC(C)c1ccccc1OCCN1CC[C@H](NS(=O)(=O)c2ccc(Cl)s2)C1 | 25 | 89 |  | 537 |  |
| O=C(NC1CCN(CCOc2ccccc2-c2ccccc2)C1)c1ccc2ccccc2n1 (stereo not given) | 24 | 45 | 1 | 1340 | 41 |
| CSc1ccccc1OCCN1CCC(NS(=O)(=O)c2ccc(Cl)s2)CC1 |  |  |  |  | 17 |
| O=S(=O)(N[C@@H]1CCN(CCOc2ccccc2-c2ccccc2)C1)c1ccc(Cl)s1 | 39 | 75 |  | 202 |  |
| O=S(=O)(NC1CCN(CCOc2cccc3c2CCCC3)C1)c1cccs1 (stereo not given) | 72 | 13 | < 1 | 102 | 27 |
| Cc1ccccc1C(=O)NC1CCN(CCOc2ccccc2-c2ccccc2)C1 (stereo not given) |  |  |  |  | 59 |
| CC(C)c1ccccc1OCCN1CC[C@@H](NS(=O)(=O)c2ccc(Cl)s2)C1 | 20 | 49 |  | 200 |  |
| O=C(NC1CCN(CCOc2cccc(Cl)c2Cl)C1)c1ccc2c(c1)OCCO2 (stereo not given) |  |  |  |  | 161 |
| O=C(NC1CCN(CCOc2cc(Cl)ccc2Cl)CC1)c1ccc2ccccc2n1 |  |  |  |  | 873 |
| O=S(=O)(NC1CCN(CCOc2ccccc2-c2ccccc2)CC1)c1ccc(Cl)s1 |  |  |  |  | 12 |
| O=C(NC1CCN(CCOc2cccc3c2CCCC3)C1)c1cccc(F)c1 (stereo not given) |  |  |  |  | 2220 |
| O=S(=O)(NCC1CCN(CCOc2ccccc2-c2ccccc2)CC1)c1ccc(F)cc1 | 46 | 290 | 22 | 315 | 13 |
| O=C(NC1CCN(CCOc2ccccc2-c2ccccc2)C1)c1cccc(F)c1F (stereo not given) | 15 | 48 | 2 | 1800 | 21 |
| Cc1ccccc1C(=O)NCC1CCN(CCOc2cccc(-c3ccccc3)c2)CC1 |  |  |  |  | 2670 |
| O=S(=O)(NC1CCN(CCOc2ccccc2-c2ccccc2)CC1)c1ccc(F)c(F)c1 | 63 | 313 | 45 | 199 | 7 |
| Cc1ccccc1C(=O)NCC1CCN(CCOc2ccccc2C(C)(C)C)CC1 |  |  |  |  | 1500 |
| O=S(=O)(NC1CCN(CCOc2ccccc2-c2ccccc2)C1)c1ccc(F)cc1 (stereo not given) |  |  |  |  | 5 |
| CCOc1ccccc1C(=O)NC1CCN(CCOc2ccccc2C(C)C)CC1 |  |  |  |  | 311 |
| COc1ccc(OC)c(S(=O)(=O)NCC2CCN(CCOc3ccccc3C(C)C)CC2)c1 |  |  |  |  | 27 |
| CCOc1ccccc1C(=O)NC1CCN(CCOc2cccc(NC(C)=O)c2)C1 (stereo not given) |  |  |  |  | 3370 |

More lines, now with the values ahead:

| Ki [1] [nM] | Ki [2] [nM] | Ratio Ki [3] | Ki [4] [nM] | Ki [5] [nM] | Compound |
| --- | --- | --- | --- | --- | --- |
| 560 | 283 | < 1 | 831 | 2190 | O=S(=O)(NCC1CCN(CCOc2cccc(F)c2)CC1)c1cccc(Cl)c1 |
| 10 | 23 | 2 | 504 | 10 | CC(C)c1ccccc1OCCN1CCC(NS(=O)(=O)c2cccc3cccnc23)C1 (stereo not given) |
| 50 | 18 | < 1 | 147 | 78 | CSc1ccccc1OCCN1CCC(CNS(=O)(=O)c2cccc(Cl)c2)CC1 |
|  |  |  |  | 97 | O=S(=O)(NC1CCN(CCOc2cc(Cl)ccc2Cl)C1)c1ccc(F)c(F)c1 (stereo not given) |
| 16 | 21 | < 1 | 258 | 29 | CC(C)c1ccccc1OCCN1CCC(NS(=O)(=O)c2cccs2)C1 (stereo not given) |
|  |  |  |  | 93 | O=S(=O)(NC1CCN(CCSc2ccccc2-c2ccccc2)CC1)c1ccc(F)c(F)c1 |
|  |  |  |  | 276 | O=C(NC1CCN(CCOc2ccccc2-c2ccccc2)CC1)c1cccs1 |
| 16 | 45 | 5 | 267 | 10 | O=S(=O)(NC1CCN(CCOc2ccccc2-c2ccccc2)C1)c1cccs1 (stereo not given) |
| 67 | 28 |  | 91 |  | O=S(=O)(NC1CCN(CCOc2cccc(Cl)c2Cl)C1)c1ccc(Cl)s1 (stereo not given) |
|  |  |  |  | 815 | Cc1ccccc1C(=O)NC1CCN(CCSc2cccc(Cl)c2Cl)CC1 |
| 36 | 5 | < 1 | 185 | 15 | CSc1ccccc1OCCN1CCC(NS(=O)(=O)c2cccc(Cl)c2)C1 (stereo not given) |
|  |  |  |  | 1140 | CSc1ccccc1OCCN1CCC(NC(=O)c2cccs2)CC1 |
| 25 | 31 | 8 | 245 | 4 | CC(C)c1ccccc1OCCN1CCC(NS(=O)(=O)c2cccc(Cl)c2)C1 (stereo not given) |
|  |  |  |  | 407 | CC(C)c1ccccc1OCCN1CCC(CNC(=O)c2cccs2)CC1 |
|  |  |  |  | 427 | Cc1ccccc1C(=O)NC1CCN(CCSc2cccc(Cl)c2Cl)C1 (stereo not given) |
| 729 | 270 | < 1 | 1780 | 1440 | O=S(=O)(NC1CCN(CCOc2cccc(F)c2)C1)c1cccs1 (stereo not given) |
| 16 | 22 | 11 | 102 | 2 | O=S(=O)(N[C@@H]1CCN(CCOc2ccccc2-c2ccccc2)C1)c1ccc(F)cc1 |
| 51 | 436 | 1450 | 240 | 0.3 | CC(C)c1ccccc1OCCN1CCC(NS(=O)(=O)c2ccc(F)cc2)CC1 |

| Ki [1] [nM] | Ki [2] [nM] | Ratio Ki [3] | Ki [4] [nM] | Ki [5] [nM] | Compound |
| --- | --- | --- | --- | --- | --- |
|  |  |  |  | 709 | O=C(NC1CCN(CCOc2cccc(-c3ccccc3)c2)C1)c1cccc(F)c1 (stereo not given) |
|  |  |  |  | 204 | CCOc1ccccc1C(=O)NC1CCN(CCOc2ccccc2C(C)C)C1 (stereo not given) |
|  |  |  |  | 1110 | O=C(NC1CCN(CCSc2cccc(Cl)c2Cl)C1)c1ccc2ccccc2n1 (stereo not given) |
| 839 | 903 | < 1 | 2120 | 1360 | O=S(=O)(NCC1CCN(CCOc2cccc(F)c2)CC1)c1ccc(F)cc1 |
| 523 | 230 | < 1 | 951 | 293 | O=S(=O)(NC1CCN(CCOc2cccc(F)c2)C1)c1ccc(F)c(F)c1 (stereo not given) |
| 78 | 717 |  | 225 |  | O=S(=O)(NC1CCN(CCOc2cc(Cl)ccc2Cl)C1)c1ccc(Cl)s1 (stereo not given) |
| 76 | 456 | < 1 | 3780 | 2380 | CCOc1ccccc1C(=O)NC1CCN(CCOc2cccc(F)c2)CC1 |
| 60 | 10 | < 1 | 156 | 16 | O=S(=O)(NC1CCN(CCOc2cccc3c2CCCC3)C1)c1cc(F)ccc1F (stereo not given) |
|  |  |  |  | 1100 | CCOc1ccccc1C(=O)NC1CCN(CCOc2cccc(-c3ccccc3)c2)C1 (stereo not given) |
| 10 | 32 | 3 | 271 | 10 | O=S(=O)(N[C@H]1CCN(CCOc2ccccc2-c2ccccc2)C1)c1ccc(F)cc1 |
| 1060 | 841 | < 1 | 2760 | 2220 | O=S(=O)(NCC1CCN(CCOc2cccc(F)c2)CC1)c1cccs1 |
|  |  |  |  | 409 | Cc1ccccc1C(=O)NCC1CCN(CCOc2cccc3c2CCCC3)CC1 |
|  |  |  |  | 865 | O=C(NC1CCN(CCSc2ccccc2-c2ccccc2)CC1)c1ccc2ccccc2n1 |
|  |  |  |  | 334 | O=C(NCC1CCN(CCOc2ccccc2-c2ccccc2)CC1)c1ccc2ccccc2n1 |
|  |  |  |  | 1190 | CCOc1ccccc1C(=O)NCC1CCN(CCOc2ccccc2SC)CC1 |
|  | 250 |  |  | 3.2 | O=S(=O)(c1ccc2cc[nH]c2c1)N1CCC[C@@H]1CCN1CCC(Oc2ccc(Cl)cc2)CC1 |
|  |  |  |  | 415 | O=C(NCC1CCN(CCOc2cc(Cl)ccc2Cl)CC1)c1cccc(F)c1 |
